Reference: PMC8319958 (ACS chemical biology, 2020)
One block for each molecule: values may come before it. Numbered stars: 1 amine (or outer) side, 2 acyl side, 3 side chain; on linkers, the order of the positions; unused ones are H or OH. Peptide text beside a SMILES is read from it. * marks the point of attachment. AMC = Cc1cc(=O)oc2cc(N*)ccc12; Suc = O=C(CCC(=O)[*:2])[*:1]; Cbz = O=C(OCc1ccccc1)*

Columns and labels:
MM.1R = test: Cell viability; type: cell-based; settings: 48 h, read-out: IC50 (cell viability)
proteasome = biological target: T1, proteasome (Homo sapiens, UniProt P28074); test: Proteasome stimulation in cells detected with TAS probes; type: cell-based; settings: cells dosed 1 h with stimulator, washed, TAS3 added, monitored over 60 min
T1 sequence (P28074 60-263): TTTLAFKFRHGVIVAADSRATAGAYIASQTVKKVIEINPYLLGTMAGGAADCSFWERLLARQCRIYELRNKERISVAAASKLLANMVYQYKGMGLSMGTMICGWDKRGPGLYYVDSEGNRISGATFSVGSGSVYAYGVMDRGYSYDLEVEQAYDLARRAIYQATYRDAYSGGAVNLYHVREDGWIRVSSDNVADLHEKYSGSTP
Method in brief: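 Cells (A549, 5000/well, adhered) were pretreated 1 h with test compound in culture medium and washed three times with PBS. They were then given 10 μM probe in modified KRBH buffer, and fluorescence was read on a plate reader for […]. After 25 min equilibration each well was zeroed, linear regression was fitted, and activity was expressed as % of the DMSO control.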

A549 cells = test: Live-cell probe cleavage in A549 cells, with or without proteasome inhibitors; type: cell-based; settings: 10 μM probe, monitored over 60 min
20S CP = 20S CP (Homo sapiens, UniProt P28074); test: LC/MS assay of library peptide cleavage by 20S CP; type: biochemical; settings: 12 μM peptide, 9 nM 20S CP, 50 mM Tris pH 7.4, 37 °C, 1 h, triplicate
Method in brief: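 Peptide stocks were 600 μM in DMSO, diluted to 12 μM final in 50 mM Tris pH 7.4. One triplicate got purified 20S CP (9 nM final) and the other buffer alone; both ran 1 h at 37 °C. An equal volume of acetonitrile denatured the enzyme. LC/MS EIC peak areas of intact peptide were scaled to the buffer-control mean (set to 1) to give fraction remaining. The four-mer product mass confirmed the cleavage site.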

Molecule: CC(C)C[C@@H](C=O)NC(=O)[C@H](CC(C)C)NC(=O)[C@H](CC(C)C)NC(=O)OCc1ccccc1 [MG-132] (Cbz-Leu-Leu-Leu-aldehyde)
IC50 (MM.1R): 0.264 µM

proteasome stimulation (% activity vs DMSO control) (proteasome): strong stimulators
Molecule: CC(C)c1ccc2c(c1)c(SC(C)(C)C)c(CC(C)(C)C(=O)O)n2Cc1ccc(Cl)cc1 [MK-886]

Molecule: Cc1cc(=O)oc2cc(NC(=O)[C@H](Cc3ccc(O)cc3)NC(=O)[C@@H](NC(=O)[C@H](CC(C)C)NC(=O)[C@H](CC(C)C)NC(=O)CCC(=O)O)C(C)C)ccc12 [Suc-LLVY-AMC] (Suc-LLVY-{AMC})
fluorescence signal (RFU) in cells compared to TAS1 (A549 cells): significantly lower

cleavage by 20S CP (in words) (20S CP): did not accept
Molecule: D-Phe
